Results on 7 compounds are retold here after ChEMBL document CHEMBL3526018, “Metabolites of PPI-2458, a selective, irreversible inhibitor of methionine aminopeptidase-2: structure determination and in vivo activity” (Drug Metab Dispos, 2013).

For data set [1], the target named is Methionine aminopeptidase 2 (Homo sapiens) (UniProt P50579). As to the kind of experiment: Inhibition of human MetAP2 assessed as remaining enzyme activity after 8 hrs. More on the design: concentration or dose not given beside the values. A digest of the protocol:
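The hMetAP2 assay follows the fraction of active enzyme remaining during an 8 h incubation with inhibitor, relative to an enzyme-only control.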

The test system of data set [2] is Liver microsome. As to the kind of experiment: Retention time in human liver microsomes treated with at 5 mM PPI-2458 by LC/MS analysis. Type of data set: ADME. The following applies: 5000 µM. The method, boiled down:
(§1)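 Liver microsomes (pooled male/female) in 100 mM KPO4 pH 7.4 with PPI-2458 (5 mM stock), pre-incubated 5 min at 37°C, then 10 mM NADPH added; 20 min at 37°C with shaking. Time-zero and no-NADPH controls. Quenched with CH3CN; supernatant dried and redissolved in water. Analysed by LC-MS, ESI+ full scan 300–800 amu, C18 column, 10→50% B gradient.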
In general terms: Liver microsomes are vesicles of endoplasmic reticulum, rich in cytochrome P450 enzymes.

Data set [3] can be described thus: Retention time in mouse liver microsomes treated with at 5 mM PPI-2458 by LC/MS analysis. The following applies: 5000 µM. Type of data set: ADME. The method, boiled down:
as §1

Data set [4] concerns Rattus norvegicus. Put plainly: Inhibition of MetAP2 level in Sprague-Dawley rat whole blood assessed as free enzyme level at 0.3 mg/kg, iv by ELISA. More on the design: dose 0.3 mg/kg. In kind it is functional, organism-based. A digest of the protocol: (§2)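 Male Sprague-Dawley rats (200-225 g, n=3 per group) were dosed once IV at 0.3 mg/kg or PO at 0.3 or 3.0 mg/kg, in 11% HPCD in water. Blood, liver, lung, thymus and pooled non-mesenteric lymph nodes were taken at ~24 h and lysed or homogenized with NP-40. Free MetAP2 was measured by ELISA and expressed as % of vehicle.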

Data set [5] relates to Rattus norvegicus. Put plainly: Inhibition of MetAP2 level in Sprague-Dawley rat lymph nodes assessed as free enzyme level at 0.3 mg/kg, iv by ELISA. Type of data set: functional, organism-based. Further details: dose 0.3 mg/kg. A digest of the protocol:
as §2
Background: ELISA stands for enzyme-linked immunosorbent assay.

Data set [6] deals with Rattus norvegicus. Put plainly: Inhibition of MetAP2 level in Sprague-Dawley rat thymus assessed as free enzyme level at 0.3 mg/kg, iv by ELISA. In kind it is functional, organism-based. More on the design: dose 0.3 mg/kg. A digest of the protocol: as §2
Data set [7] relates to Rattus norvegicus. As to the kind of experiment: Inhibition of MetAP2 level in Sprague-Dawley rat lung assessed as free enzyme level at 0.3 mg/kg, iv by ELISA. More on the design: dose 0.3 mg/kg. In kind it is functional, organism-based. The method, boiled down: as §2
Data set [8] concerns Liver microsome. As to the kind of experiment: Retention time in rat liver microsomes treated with at 5 mM PPI-2458 by LC/MS analysis. The following applies: 5000 µM. Type of data set: ADME. A digest of the protocol: as §1
Data set [9] relates to Liver microsome. As to the kind of experiment: Retention time in dog liver microsomes treated with at 5 mM PPI-2458 by LC/MS analysis. The following applies: 5000 µM. In kind it is ADME, Canis lupus familiaris. A digest of the protocol:
as §1

The nature of data set [10]: Retention time in monkey liver microsomes treated with at 5 mM PPI-2458 by LC/MS analysis. In kind it is ADME, Macaca mulatta. To be noted: rhesus monkey, 5000 µM. The method, boiled down: as §1
The test system of data set [11] is Rattus norvegicus. Put plainly: Inhibition of MetAP2 level in Sprague-Dawley rat lung assessed as free enzyme level at 0.3 mg/kg, po by ELISA. Further details: dose 0.3 mg/kg. In kind it is functional, organism-based. The method, boiled down: as §2
The test system of data set [12] is Rattus norvegicus. As to the kind of experiment: Inhibition of MetAP2 level in Sprague-Dawley rat liver assessed as free enzyme level at 0.3 mg/kg, po by ELISA. In kind it is functional, organism-based. More on the design: dose 0.3 mg/kg. A digest of the protocol:
as §2

For data set [13], the system named is Rattus norvegicus. As to the kind of experiment: Inhibition of MetAP2 level in Sprague-Dawley rat lymph nodes assessed as free enzyme level at 0.3 mg/kg, po by ELISA. Type of data set: functional, organism-based. More on the design: dose 0.3 mg/kg. A digest of the protocol:
as §2

Data set [14] deals with Rattus norvegicus. Put plainly: Inhibition of MetAP2 level in Sprague-Dawley rat thymus assessed as free enzyme level at 0.3 mg/kg, po by ELISA. More on the design: dose 0.3 mg/kg. In kind it is functional, organism-based. The method, boiled down:
as §2

Data set [15] concerns Rattus norvegicus. Put plainly: Inhibition of MetAP2 level in Sprague-Dawley rat whole blood assessed as free enzyme level at 0.3 mg/kg, po by ELISA. Type of data set: functional, organism-based. Further details: dose 0.3 mg/kg. The method, boiled down:
as §2

Data set [16] concerns Rattus norvegicus. As to the kind of experiment: Inhibition of MetAP2 level in Sprague-Dawley rat liver assessed as free enzyme level at 3 mg/kg, po by ELISA. Type of data set: functional, organism-based. More on the design: dose 3 mg/kg. A digest of the protocol:
as §2

In data set [17] the test system is Rattus norvegicus. As to the kind of experiment: Inhibition of MetAP2 level in Sprague-Dawley rat liver assessed as free enzyme level at 0.3 mg/kg, iv by ELISA. In kind it is functional, organism-based. Further details: dose 0.3 mg/kg. The method, boiled down:
as §2

The test system of data set [18] is Rattus norvegicus. Put plainly: Inhibition of MetAP2 level in Sprague-Dawley rat lung assessed as free enzyme level at 3 mg/kg, po by ELISA. In kind it is functional, organism-based. More on the design: dose 3 mg/kg. The method, boiled down: as §2
The test system of data set [19] is Rattus norvegicus. As to the kind of experiment: Inhibition of MetAP2 level in Sprague-Dawley rat lymph nodes assessed as free enzyme level at 3 mg/kg, po by ELISA. Type of data set: functional, organism-based. More on the design: dose 3 mg/kg. A digest of the protocol: as §2
Data set [20] has as its system Rattus norvegicus. Put plainly: Inhibition of MetAP2 level in Sprague-Dawley rat thymus assessed as free enzyme level at 3 mg/kg, po by ELISA. Further details: dose 3 mg/kg. Type of data set: functional, organism-based. A digest of the protocol:
as §2

The subject of data set [21] is Rattus norvegicus. As to the kind of experiment: Inhibition of MetAP2 level in Sprague-Dawley rat whole blood assessed as free enzyme level at 3 mg/kg, po by ELISA. More on the design: dose 3 mg/kg. Type of data set: functional, organism-based. The method, boiled down: as §2
Data set [22] addresses Methionine aminopeptidase 2 (Homo sapiens) (UniProt P50579). As to the kind of experiment: Inhibition of human MetAP2 activity after end of experiment. Further details: scale not given: the % may be the effect or the level left.

The structures appear in SMILES notation. Activity calls are given as the source filed them. No cut-off for these calls is given here.

Sequence of Methionine aminopeptidase 2 (Homo sapiens) (P50579 2-478 limits assumed): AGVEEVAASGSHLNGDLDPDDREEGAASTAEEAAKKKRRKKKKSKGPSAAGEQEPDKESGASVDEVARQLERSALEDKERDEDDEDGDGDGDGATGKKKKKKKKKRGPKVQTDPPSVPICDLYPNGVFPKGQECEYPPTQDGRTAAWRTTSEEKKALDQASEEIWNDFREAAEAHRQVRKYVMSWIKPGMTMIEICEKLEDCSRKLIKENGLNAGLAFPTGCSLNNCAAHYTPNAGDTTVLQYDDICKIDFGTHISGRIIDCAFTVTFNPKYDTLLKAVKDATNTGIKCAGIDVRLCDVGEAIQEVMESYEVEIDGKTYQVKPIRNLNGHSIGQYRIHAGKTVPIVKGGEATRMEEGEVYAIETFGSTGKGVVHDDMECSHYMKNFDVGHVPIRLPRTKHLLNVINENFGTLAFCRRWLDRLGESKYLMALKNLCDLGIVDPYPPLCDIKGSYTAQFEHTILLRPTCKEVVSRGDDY

`CO[C@@H]1[C@H](OC(=O)N[C@@H](C(N)=O)C(C)(C)O)CC[C@]2(CO2)[C@H]1[C@@]1(C)O[C@@H]1CC=C(C)C`: the Activity in data set [1] came out at 1%. Moreover, the Retention_time in data set [2], in [3], in [8], in data set [9] and in [10] was 26.7 min each time. For the same compound, the inhibition result in [4], in data set [5], in data set [6], in [7], in data set [11] and in [12] was “Active” in each case. Moreover, the inhibition result in [13], in data set [14], in [15], in data set [16], in [17] and in data set [18] was “Active” each time. Besides, the inhibition entry in data set [19], in data set [20] and in data set [21] was “Active” throughout.

For `CO[C@@H]1[C@H](OC(=O)N[C@@H](C(N)=O)C(C)C)CC[C@]2(CO2)[C@H]1[C@@]1(C)O[C@@H]1CCC(C)(C)O`, in data set [1], the Activity was 90%.

For the compound `CO[C@@H]1[C@H](OC(=O)N[C@@H](C(N)=O)C(C)C)CC[C@]2(CO2)[C@H]1[C@@]1(C)O[C@@H]1C[C@H]1OC1(C)C`, the Activity in data set [1] worked out at 10%; in data set [22], 90%. Moreover, the Retention_time in data set [2], in data set [3], in data set [8], in [9] and in data set [10] was 20.8 min throughout. For the same compound, the inhibition result in [4], in [5], in data set [6], in data set [7], in data set [16] and in [17] was “Active” in each case. The inhibition result in [18], in [19], in data set [20] and in data set [21] was “Active” each time. In addition, the inhibition result in data set [11], in data set [12], in [13], in [14] and in data set [15] was “inactive” in each case.

Regarding `CO[C@@H]1[C@H](OC(=O)N[C@@H](C(N)=O)C(C)(C)O)CC[C@]2(CO2)[C@H]1[C@@]1(C)O[C@@H]1C[C@@H]1OC1(C)C`, in data set [1], the Activity came to 39%.

`CO[C@@H]1[C@H](OC(=O)N[C@@H](C(N)=O)C(C)C)CC[C@]2(CO2)[C@H]1[C@@]1(C)O[C@@H]1C/C=C(\C)CO`: the Activity stood at 9% in [1] and 90% in [22]. Besides, the Retention_time in data set [2], in [3], in data set [8], in data set [9] and in data set [10] was 17.6 min throughout. Moreover, the inhibition result in data set [4], in [5], in data set [6], in data set [7], in data set [16] and in [17] was “Active” in each case. The inhibition entry in [18], in data set [19], in data set [20] and in [21] was “Active” throughout. The inhibition entry in data set [11], in data set [12], in data set [13], in data set [14] and in data set [15] was “inactive” in each case.

Turning to `CO[C@@H]1[C@H](OC(=O)N[C@@H](C(N)=O)C(C)C)CC[C@]2(CO2)[C@H]1[C@@]1(C)O[C@@H]1C[C@@H]1OC1(C)C`, the figures for the Activity in [1] and in data set [22] were 58% and 40%, respectively. Also, the Retention_time in data set [2], in data set [3], in [8], in [9] and in data set [10] was 20.1 min each time. For the same compound, the inhibition entry in [4], in data set [5], in data set [6], in data set [7], in data set [16] and in [17] was “Active” in each case. Besides, the inhibition entry in data set [18], in data set [19], in [20] and in data set [21] was “Active” each time. The inhibition entry in [11], in data set [12], in data set [13], in [14] and in data set [15] was “inactive” in each case.

Consider `CO[C@@H]1[C@H](OC(=O)N[C@@H](C(N)=O)C(C)(C)O)CC[C@]2(CO2)[C@H]1[C@@]1(C)O[C@@H]1C[C@H]1OC1(C)C`, for which the Activity in [1] worked out at 6%.
